Laboratory results published in publication PMC5089614 (British Journal of Clinical Pharmacology, 2016).

Experiment: Single-dose plasma pharmacokinetics of oral ixazomib by hepatic function group
Format: in vivo, human
Conditions: for AUC(0-t) / Tmax: human, plasma; for AUC(0-t): oral; for Tmax: po; for Dose-normalized AUC 0–last (total) / Unbound AUC 0-last / Unbound dose-normalized AUC 0–last / C max (total) / Dose-normalized C max (total) / Unbound C max / Unbound dose-normalized C max: geometric mean (%CV)
Procedure, shortened: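 Solid tumour patients took a single oral dose on day 1. Moderate impairment was total bilirubin >1.5–3 × ULN and severe >3 × ULN. Plasma was sampled predose and 0.5–336 h post-dose and assayed by validated reverse-phase LC/MS/MS. Parameters were noncompartmental. Dose-normalized values were log-transformed, with ratios and 90% CI versus normal from a mixed-effects ANOVA, group fixed.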

[1] = moderate impairment vs. normal function
[2] = moderate impairment, 2.3 mg, n = 10
[3] = moderate impairment, 2.3 mg, n = 13
[4] = moderate/severe hepatic impairment combined
[5] = moderate/severe impairment combined vs. normal function
[6] = severe impairment vs. normal function
[7] = severe impairment, 1.5 mg, n = 11
[8] = severe impairment, 1.5 mg, n = 18

CC(C)C[C@H](NC(=O)CNC(=O)c1cc(Cl)ccc1Cl)B(O)O [ixazomib]
AUC(0-t) (1.5 mg): 489 ng·h/mL
AUC(0-t) (2.3 mg): 846 ng·h/mL
AUC(0-t) (4 mg): 1160 ng·h/mL
Tmax: 0.95 to 1.5 h
Tmax (1.5 mg): 1.21 h
Tmax (2.3 mg): 1.5 h
Tmax (4 mg): 0.95 h
unbound dose-normalized C max, percent higher than normal hepatic function (moderate hepatic impairment): 27%
Geometric least squares mean ratio (90% CI), total dose-normalized AUC 0–last [1]: 1.27 (0.77, 2.11)
Geometric least squares mean ratio (90% CI), total dose-normalized C max [1]: 1.21 (0.74, 2.00)
Geometric least squares mean ratio (90% CI), unbound dose-normalized AUC 0–last [1]: 1.32 (0.70, 2.50)
Geometric least squares mean ratio (90% CI), unbound dose-normalized C max [1]: 1.27 (0.74, 2.18)
Dose-normalized AUC 0–last (total) [2]: 368 (49) h·ng ml^−1 mg^−1
Unbound AUC 0-last [2]: 7.33 (61) h·ng ml^−1
Unbound dose-normalized AUC 0–last [2]: 3.19 (61) h·ng ml^−1 mg^−1
C max (total) [3]: 42.5 (63) ng ml^−1
Dose-normalized C max (total) [3]: 18.5 (63) ng ml^−1 mg^−1
Unbound C max [3]: 0.372 (80) ng ml^−1
Unbound dose-normalized C max [3]: 0.162 (80) ng ml^−1 mg^−1
total dose-normalized C max, percent higher than normal hepatic function [4]: 17%
unbound dose-normalized C max, percent higher than normal hepatic function [4]: 24%
Geometric least squares mean ratio (90% CI), total dose-normalized AUC 0–last [5]: 1.20 (0.79, 1.82)
Geometric least squares mean ratio (90% CI), total dose-normalized C max [5]: 1.17 (0.77, 1.78)
Geometric least squares mean ratio (90% CI), unbound dose-normalized AUC 0–last [5]: 1.27 (0.75, 2.16)
Geometric least squares mean ratio (90% CI), unbound dose-normalized C max [5]: 1.24 (0.79, 1.95)
C max (total) (normal function, 4 mg, n = 12): 61.0 (54) ng ml^−1
Dose-normalized AUC 0–last (total) (normal function, 4 mg, n = 12): 289 (41) h·ng ml^−1 mg^−1
Dose-normalized C max (total) (normal function, 4 mg, n = 12): 15.3 (54) ng ml^−1 mg^−1
Unbound AUC 0-last (normal function, 4 mg, n = 12): 9.65 (50) h·ng ml^−1
Unbound C max (normal function, 4 mg, n = 12): 0.509 (47) ng ml^−1
Unbound dose-normalized AUC 0–last (normal function, 4 mg, n = 12): 2.41 (50) h·ng ml^−1 mg^−1
Unbound dose-normalized C max (normal function, 4 mg, n = 12): 0.127 (47) ng ml^−1 mg^−1
unbound dose-normalized AUC0–last, percent higher than normal hepatic function (severe hepatic impairment): 23%
unbound dose-normalized C max, percent higher than normal hepatic function (severe hepatic impairment): 21%
Geometric least squares mean ratio (90% CI), total dose-normalized AUC 0–last [6]: 1.13 (0.69, 1.84)
Geometric least squares mean ratio (90% CI), total dose-normalized C max [6]: 1.14 (0.72, 1.82)
Geometric least squares mean ratio (90% CI), unbound dose-normalized AUC 0–last [6]: 1.23 (0.66, 2.29)
Geometric least squares mean ratio (90% CI), unbound dose-normalized C max [6]: 1.21 (0.74, 2.01)
Unbound AUC 0-last [7]: 4.44 (63) h·ng ml^−1
Unbound dose-normalized AUC 0–last [7]: 2.96 (63) h·ng ml^−1 mg^−1
C max (total) [8]: 26.1 (70) ng ml^−1
Dose-normalized C max (total) [8]: 17.4 (70) ng ml^−1 mg^−1
Unbound C max [8]: 0.232 (84) ng ml^−1
Unbound dose-normalized C max [8]: 0.154 (84) ng ml^−1 mg^−1
